NTR1 ag – NTR1 (human) agonism. P30989. 330,000 tested, 0.17% active. AID 493036. NTR1-U2OS beta-arrestin-GFP spot imaging, agonist mode. activation, % at 20 µM;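 active = activation at or above 40% of the spot to cytoplasm intensity ratio, with at least 20 cells analyzed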;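 also: 0% = DMSO without peptide and 100% = 100 nM NTR1 peptide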
Target sequence (P30989 whole entry, looked up): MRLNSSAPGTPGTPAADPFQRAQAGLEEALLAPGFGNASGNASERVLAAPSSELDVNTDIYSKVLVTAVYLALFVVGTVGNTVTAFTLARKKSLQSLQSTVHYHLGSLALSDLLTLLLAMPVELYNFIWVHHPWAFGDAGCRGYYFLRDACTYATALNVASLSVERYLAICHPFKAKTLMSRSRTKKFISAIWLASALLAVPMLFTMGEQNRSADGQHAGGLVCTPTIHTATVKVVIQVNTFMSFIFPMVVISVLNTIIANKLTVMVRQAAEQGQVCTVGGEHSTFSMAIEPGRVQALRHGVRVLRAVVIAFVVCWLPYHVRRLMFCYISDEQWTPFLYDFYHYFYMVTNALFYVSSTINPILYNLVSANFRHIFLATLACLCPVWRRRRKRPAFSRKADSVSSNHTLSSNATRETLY
TAG inh – reduces triacylglycerol accumulation in H9c2 cells. Nile Red lipid (TAG) fluorescence; cells loaded with 200 µM oleic acid. inhibition, % at 12.5 µM. 230,000 tested, 0.66% active. AID 651582;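 active = pattern-corrected inhibition of lipid staining of at least 50% with the nuclear-stain viability signal not falling by more than 50%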;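 also: 0% = DMSO wells and 100% = triacsin C control wells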
GRK2 aptamer HTS – inhibitors of human GRK2 displacing RNA aptamer | P25098 | bead flow cytometry, FAM-aptamer displacement from GRK2 | inhibition of aptamer binding, % at 10 µM | 330,000 tested, 0.59% active | AID 488847;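 active = inhibition of aptamer binding above 40%, roughly 3 SD of noise, on plates passing a quality check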;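 also: median bead fluorescence of bound FAM aptamer so fluorescent compounds give negative values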
Arr AP2 block – inhibitors of human beta-arrestin and AP2 interaction. inhibition, % at 10 µM. 340,000 tested, 0.31% active. FITC-arrestin peptide / GST-AP2 beads, flow cytometry; AP2 beta2 appendage carries R879A mutation;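 active = inhibition above a set limit, near 3 SD of compounds lacking own fluorescence, cut at about 54% in these data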;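 also: plate controls were DMSO wells for no effect and 5 µM unlabelled arrestin peptide for full effect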
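Material – GST-tagged AP2 beta2-adaptin appendage (R879A) on 4 µm glutathione beads · Probe or stimulus – fluorescein-tagged arrestin peptide at 50 nM final · Timing – 12 min plus 1 h, RT · Detection – bead flow cytometry, FITC channel · Read-out basis – inhibition as reduced fluorescein signal on beads, percent · Medium – PBS plus Tween 20 (0.05%) and BSA (0.1%)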
B2AR ag – agonists of human beta-2 adrenergic receptor inducing internalization; P07550; Am2.2-beta2AR cells, FAP receptor internalization, flow cytometry; response, % (test concentration not listed); 340,000 tested, 0.43% active;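 active = response above a set limit, near 3 SD of response in nonfluorescent compounds, cut at about 42% in these data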
Hep lipid drop – modulators of hepatic lipid droplet formation; AML12 mouse hepatocytes, oleate lipid droplets, BODIPY imaging; inhibition, % at 6.5 µM; 240,000 tested, 0.4% active;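 active = lipid droplet intensity inhibited by at least 50%, with more than 500 cells counted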
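Assay system: AML12 hepatocytes (mouse); Probe or stimulus: oleic acid at 100 µM to induce lipid droplet formation; Dosing: compound at 6.5 µM only; Schedule: compound with oleate, overnight; Detection: fluorescence imaging, 20x objective, two fields per well; Measure: % inhibition of lipid droplet signal.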
NTR1 ag conf – confirmation of agonists of human NTR1. shares compounds with NTR1 ag. NTR1-U2OS beta-arrestin-GFP translocation imaging. activation, % at 20 µM. 480 tested, 38% active;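 active = mean activation at 20 µM of at least 40%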;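 also: 0% = DMSO without peptide and 100% = 100 nM NTR1 peptide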
An asterisk follows results filed as active; · = no result shown. Shown are actives, neighbours in structure and some others; about 2% of the full set was active somewhere.

SMILES	NTR1 ag	TAG inh	GRK2 aptamer HTS	Arr AP2 block	B2AR ag	Hep lipid drop	NTR1 ag conf
O=C(O)c1ccc(NC2=C/C(=N/S(=O)(=O)c3cccs3)c3ccccc3C2=O)cc1	·	-3.2	·	·	·	·	·
O=[N+]([O-])c1ccc(C2CC(c3ccccc3)=Nc3ccccc3S2)cc1 (configuration not stated)	61.6*	·	2.0	3.9	-8.6	2.5	13.2
O=C(O)c1ccc2c(c1)C(=O)/C(=C/c1ccccc1)C2=O	-0.8	·	16.0	2.8	-1.1	-10.9	·
COC(=O)c1cc(=O)n(Cc2cccs2)c(=Nc2ccc(F)cc2)s1	41.7*	12.2	2.0	6.9	31.8	5.4	36.1
Cc1ccc(OCC(=O)N2CCN(c3nnc(-c4ccc(C)cc4)c4ccccc34)CC2)cc1	38.5	·	4.0	-6.8	-8.6	14.0	·
Cc1ccc(-n2ncc3c(N4CCN(c5ccccc5)CC4)ncnc32)c(C)c1	61.9*	·	0.0	9.5	27.8	·	60.9*
CCOc1c(OC(C)=O)ccc(/C=C/c2ccc3cccc(OC)c3n2)c1[N+](=O)[O-]	42.1*	·	1.0	1.3	19.8	-4.9	22.5
Cc1c(CN2CCC(CO)(CCOc3ccccc3)CC2)[nH]c2c(Cl)cccc12	66.8*	34.6	0.0	35.8	5.2	11.8	34.3
O=C(Nc1ccc(Cl)c(Cl)c1)Nc1nc(-c2ccccc2)cs1	47.1*	·	39.0	-2.4	0.1	2.0	20.8
Oc1ccc(/C=N/Nc2nc(N3CCCCCC3)nc(N3CCCCCC3)n2)c(O)c1	43.6*	18.5	1.0	-7.1	9.8	3.1	39.2
FC(F)(F)c1nc(-c2cccs2)ncc1-c1nnnn1-c1ccc(Cl)cc1	56.8*	-7.5	2.0	-2.8	11.1	-13.2	20.2
O=C1CC(N(CCc2ccccc2)C(=S)Nc2ccccc2)C(=O)N1c1ccc(Br)cc1 (configuration not stated)	60.2*	·	1.0	-0.7	13.2	4.2	23.3
O=c1c(CO)cc(CO)cc(CO)c1O	-0.1	-3.4	0.0	17.0	-6.9	10.9	·
O=C1C(=NO)C(c2ccccc2)Oc2ccccc21 (configuration not stated)	·	-21.8	·	12.7	10.0	·	·
O=C(c1ccc(Br)cc1)C(CN1CCOCC1)c1ccccc1 (configuration not stated)	59.7*	·	0.0	9.1	21.0	2.7	71.0*
CC1=NNC(=O)/C1=C\c1cn(-c2ccccc2)nc1-c1ccc(Cl)cc1	101.2*	·	0.0	25.8	107.5*	·	78.1*
Cc1ccc(Cl)c(NC(=O)COC(=O)c2cc[n+]([O-])cc2)c1Cl	1.0	4.0	0.0	2.8	4.7	·	·
c1ccc(CN2CCC(Nc3nc(-c4ccccc4)nc4ccccc34)CC2)cc1	42.0*	45.3	0.0	-17.5	18.9	2.7	41.7*
Cc1ccnc(Nc2nc(-c3ccc(Cl)cc3)cs2)c1	9.9	·	1.0	0.2	-2.0	·	·
CC1CCCCC12NC(=O)N(CC(=O)Nc1cccnc1)C2=O (configuration not stated)	·	-4.7	·	·	·	·	·
COc1cccc(OCc2cc(C(=O)N(C)Cc3nccn3C)no2)c1	1.0	·	4.0	7.0	-0.9	-6.2	·
O=C(CN1C(=O)C(=O)N(C2CCCC2)C1=O)Nc1ccc(N2CCOCC2)cc1	0.9	8.3	8.0	0.1	2.8	-3.3	·
COc1ccc(-c2nn(-c3ccccc3)cc2C2CC(c3cccs3)=NN2C(=O)CCCC(=O)O)cc1 (configuration not stated)	2.1	·	1.0	-1.7	-5.2	-1.8	·
COc1cc(O)c(CC=C(C)C)c(O)c1C(=O)CCc1ccc(O)cc1	55.4*	·	0.0	-1.6	9.7	0.2	27.9
CCN1CCN(CCCNC(=O)c2ccc(/C=C3/Sc4ccccc4N(Cc4ccccc4F)C3=O)cc2)CC1	41.1*	15.9	0.0	-1.6	47.3*	3.7	6.8
SMILES	NTR1 ag	TAG inh	GRK2 aptamer HTS	Arr AP2 block	B2AR ag	Hep lipid drop	NTR1 ag conf
Cc1cccc(Nc2nc(N)c([N+](=O)[O-])c(N3CC(C)CC(C)C3)n2)c1 (configuration not stated)	45.8*	·	0.0	6.3	4.2	28.5	36.0
Cc1cc(C)nc(N2CCC(C(=O)NC3CCCc4ccccc43)CC2)n1 (configuration not stated)	0.8	·	5.0	7.3	0.4	·	·
Oc1cc(-c2ccncc2)cc2cccnc12	4.0	81.9	7.0	8.4	-3.6	·	·
Cc1cc(C(F)(F)F)nn2cnnc12	3.4	-4.3	4.0	10.2	4.3	-8.4	·
CCN(C(=O)c1ccc2c(Cl)c3c(nc2c1)CCC3)c1ccc(C)c(C)c1	44.6*	-4.7	0.0	-0.9	-6.2	0.0	4.2
Cc1ccc(OCC(=O)Nc2nc(C)c(Cl)cc2Cl)c([N+](=O)[O-])n1	0.6	-6.1	0.0	-0.6	-5.5	·	·
CSc1nnc(NC(=O)C23CC4CC(CC(C4)C2)C3)s1	51.5*	·	6.0	-13.1	-6.7	7.7	53.2*
CCCOc1ccccc1NC(=O)/C=C/c1ccc(OC)c(S(=O)(=O)N2CCOCC2)c1	·	19.1	·	·	·	·	·
COC(=O)COc1ccc(NC(=O)Cn2nc(-c3ccccc3)c3ccccc3c2=O)cc1	60.7*	·	0.0	1.0	10.3	1.8	14.8
COc1nc2ccccc2nc1N1CCN(Cc2ccc3c(c2)OCO3)CC1	4.4	·	·	-1.9	-3.0	-21.6	·
Cc1cc(C)c2c(c1)/C(=C/C(=O)c1ccc(Br)s1)C(=O)N2	57.8*	·	3.0	5.9	65.0*	-5.7	68.3*
O=C(Cc1ccc(Cl)cc1)NC(=S)Nc1ccccc1N1CCOCC1	44.6*	·	0.0	-3.3	-1.4	35.7	15.6
O=C(OCc1ccc(COC(=O)c2ccc(O)cc2)cc1)c1ccc(O)cc1	45.6*	·	0.0	12.1	7.8	0.2	-1.3
CCOc1ccc(Br)cc1S(=O)(=O)Nc1ccccc1N1CCOCC1	49.4*	-4.5	0.0	7.4	-4.2	·	54.5*
COc1ccc(Cl)cc1Nc1cc(C)nc2ncnn12	·	6.7	·	·	·	·	·
CCOC(=O)c1ccc(NC(=O)C2CCCN(S(=O)(=O)c3ccc(F)cc3)C2)cc1 (configuration not stated)	53.4*	·	1.0	2.0	34.8	4.1	22.2
COC(=O)C(=Cc1ccccc1[N+](=O)[O-])C(=O)OC	4.3	·	0.0	9.6	11.4	-0.9	·
